T cruzi growth-1 = T. cruzi proliferation inhibition | T. cruzi beta-gal in NIH3T3, GalScreen luminescence, 90 h | inhibition, % at 8.34 µM | 77,000 compounds, 5.9% hits | AID 624255;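 active means mean inhibition above about 93%, with at least 55% of replicates each passing it, limit read from the data, passing the limit was not always enough; inconclusive means only one of those two conditions holds; inactive means neither condition holds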
IDH1 R132H inh = IDH1 R132H (human) inhibition. O75874. IDH1 R132H reductase, diaphorase/resazurin fluorescence, 60 min. inhibition, % at 10 µM. 70,000 compounds, 0.18% hits. AID 624101; in the data active means inhibition above about 34%; inconclusive means no clear call, values can overlap the other calls; inactive means below about 11%;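 further: 0% = DMSO and 100% = no enzyme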
Target sequence (O75874 whole entry R132H): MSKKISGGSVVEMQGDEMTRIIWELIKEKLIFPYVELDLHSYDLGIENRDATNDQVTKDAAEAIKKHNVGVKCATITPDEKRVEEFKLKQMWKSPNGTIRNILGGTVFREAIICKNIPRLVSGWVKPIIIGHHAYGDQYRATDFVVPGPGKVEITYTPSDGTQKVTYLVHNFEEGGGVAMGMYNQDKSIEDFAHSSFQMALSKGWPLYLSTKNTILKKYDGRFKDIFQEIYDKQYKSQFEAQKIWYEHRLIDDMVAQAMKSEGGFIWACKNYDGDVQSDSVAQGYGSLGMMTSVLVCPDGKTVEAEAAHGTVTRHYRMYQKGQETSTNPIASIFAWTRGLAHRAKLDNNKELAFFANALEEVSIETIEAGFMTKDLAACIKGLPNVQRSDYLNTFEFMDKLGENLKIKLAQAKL
Pf Dd2 growth = blocks growth of Plasmodium falciparum Dd2 parasites; P. falciparum Dd2 growth, SYBR Green, 72 h; stronger effect = lower value; activity change, % at 10 µM; 94,000 compounds, 2.3% hits; AID 1159554; in the data active means activity change below about -80%; inconclusive means no clear call, values can overlap the other calls
KDM4C inh = blocks human GASC-1 (KDM4C) demethylase activity | Q9H3R0 | GST-KDM4C 2-372, H3K9me3 peptide, LANCE TR-FRET | inhibition, % at 12.5 µM | 96,000 compounds, 0.15% hits;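 active means mean replicate inhibition above about 25%, with at least 55% of replicates also reaching it, limit read from the data, passing the limit was not always enough; inconclusive means only one of those two conditions met; inactive means neither condition met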
Target sequence (Q9H3R0 2-372 limits assumed): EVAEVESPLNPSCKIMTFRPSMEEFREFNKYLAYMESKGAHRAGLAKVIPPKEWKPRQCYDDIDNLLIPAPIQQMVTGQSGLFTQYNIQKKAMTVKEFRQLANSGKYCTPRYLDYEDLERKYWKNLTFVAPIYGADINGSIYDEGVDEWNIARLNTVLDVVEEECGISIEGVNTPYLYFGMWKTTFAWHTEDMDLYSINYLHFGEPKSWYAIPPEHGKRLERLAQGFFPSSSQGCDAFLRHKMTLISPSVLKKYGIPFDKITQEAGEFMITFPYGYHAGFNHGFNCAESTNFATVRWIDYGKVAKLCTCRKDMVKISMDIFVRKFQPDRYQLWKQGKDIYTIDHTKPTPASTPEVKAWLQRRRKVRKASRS
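System: N-terminal GST-fused human GASC-1 (KDM4C) fragment, residues 2-372; amount: enzyme final amount 10 nM; incubation: reaction 30 min RT, detection step 1 h RT; medium: HEPES buffer, pH 7.5, plus ascorbate; technique: LANCE TR-FRET, Eu antibody, ULight-streptavidin, EDTA, ex 340 nm, em 618/671 nm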
T cruzi growth-2 = blocks T. cruzi growth in NIH3T3 host cells | AID 651739 | T. cruzi beta-gal in NIH3T3, GalScreen luminescence, 90 h | inhibition, % at 8.35 µM | shares compounds with T cruzi growth-1 | 5,600 compounds, 72% hits;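 active means mean replicate inhibition above about 95% and at least 55% of replicates individually reaching it, limit read from the data; inconclusive means only one of the two criteria is met; inactive means neither criterion is met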
T cruzi growth-3 = blocks T. cruzi growth in NIH3T3 host cells. T. cruzi beta-gal in NIH3T3, GalScreen luminescence, 90 h. inhibition, % at 2.09 µM. shares compounds with T cruzi growth-1. 5,600 compounds, 21% hits;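 active means mean inhibition above about 95%, with at least 55% of replicates also reaching it, limit read from the data; inconclusive means meets just one of the two conditions; inactive means meets neither condition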;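 further: plate controls were neutral control median for no effect and positive control median for full effect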
3T3 cytotox = NIH/3T3 (mouse) viability loss. shares compounds with T cruzi growth-1. NIH/3T3 viability, CellTiter-Glo ATP luminescence, 90 h. cytotoxicity (signal decrease), % at 8.35 µM. 5,600 compounds, 14% hits;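 active means mean signal decrease across replicates above about 35% based on untreated-well scatter, with enough replicates individually passing, limit read from the data; inconclusive means no rule stated though some were filed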;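 further: 0% = median of neutral control wells and 100% = median of positive control wells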
3T3 cytotox 2 = NIH/3T3 (mouse) viability loss; shares compounds with T cruzi growth-1; NIH/3T3 viability, CellTiter-Glo ATP luminescence, 90 h; inhibition, % at 24.9 µM; 5,600 compounds, 56% hits; AID 651744;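 active means mean loss of cell viability signal at or above a set limit, and enough replicates individually reaching it; inconclusive means meets only the mean limit or only the replicate share; inactive means meets neither condition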;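 further: 0% = median of neutral control wells and 100% = median of positive control wells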
* = called active by the depositor; ? = inconclusive; . = not tested or not shown; ! = not active in a repeat. Hits are enriched below; roughly 5.9% of the tested compounds scored in any of these assays.

SMILES	T cruzi growth-1	IDH1 R132H inh	Pf Dd2 growth	KDM4C inh	T cruzi growth-2	T cruzi growth-3	3T3 cytotox	3T3 cytotox 2
C[C@@H]1CCCCO[C@@H](CN(C)C(=O)Nc2ccccc2)[C@H](C)CN([C@@H](C)CO)C(=O)c2cc(NC(=O)Nc3ccccc3)ccc2O1	?	0.2	8.2	-0.6	88.6	40.4	-37.6	-6.8
C[C@H](CO)N1C[C@H](C)[C@@H](CN(C)C(=O)Nc2ccccc2)OCCCC[C@H](C)Oc2ccc(NC(=O)Nc3ccc(F)cc3)cc2C1=O	100.1*	.	16.8	-0.4	?	-21.9	-10.5	24.0
CCC(=O)N(C)C[C@@H]1Oc2cc(C#CC3CCCCC3)ccc2S(=O)(=O)N([C@@H](C)CO)C[C@H]1C	114.4*	.	-65.4	-1.0	98.1*	54.4	17.9	80.0*
O=C(c1cnccn1)N1CC(=O)N2[C@H](CO)[C@@H](c3ccc(C#CCC4CCCC4)cc3)[C@H]2C1	.	.	-4.2	-0.4	.	.	.	.
C[C@@H]1CCCCO[C@@H](CN(C)S(=O)(=O)c2ccc(F)cc2)[C@H](C)CN([C@@H](C)CO)C(=O)c2cc(NC(=O)Nc3ccc4c(c3)OCO4)ccc2O1	24.2	.	-19.4	0.2	.	.	.	.
O=C(C[C@@H]1C[C@H]2c3cc(NC(=O)C4CCOCC4)ccc3O[C@H]2[C@@H](CO)O1)NCc1ccncc1	-26.7	0.1	24.6	1.4	.	.	.	.
C[C@H]1CN([C@@H](C)CO)C(=O)c2cc(NS(C)(=O)=O)ccc2O[C@@H]1CN(C)C(=O)Nc1ccccc1	.	-0.1	-4.4	-1.0	.	.	.	.
C[C@@H]1CN([C@@H](C)CO)C(=O)c2cc(N(C)C)ccc2O[C@H]1CN(C)CC1CCCCC1	101.8*	2.0	5.3	2.1	-22.3	-98.8	-16.1	-4.0
OC[C@@H]1[C@H](c2ccc(C#Cc3ccccc3F)cc2)[C@@H]2CN(Cc3cncnc3)CCCCN12	106.7*	.	-23.3	-0.5	107.3*	86.7	47.4*	103.7*
O=C(C[C@H]1CC[C@H](NC(=O)NC2CCCCC2)[C@@H](CO)O1)NCc1ccc(Cl)cc1	22.7	0.3	-13.7	-1.6	.	.	.	.
COc1cccc(-c2ccc([C@@H]3[C@H](C#N)N(C(=O)Cc4ccccc4)[C@H]3CO)cc2)c1	?	.	-31.5	-4.0	110.9*	54.8	6.7	33.0*
CCCC#Cc1ccc2c(c1)O[C@H](CN(C)C(=O)C1CCC1)[C@@H](C)CN([C@@H](C)CO)S2(=O)=O	107.9*	.	-33.3	-0.2	101.6*	56.1	12.3	39.0*
O=C(C[C@H]1CC[C@@H]2[C@H](COC[C@@H](O)CN2Cc2cccc(C(F)(F)F)c2)O1)NCc1ccc(Cl)cc1	178.1*	.	-13.0	-0.7	108.9*	24.4	47.2*	56.3*
Cc1noc(C)c1NC(=O)N(C)C[C@H]1Oc2c(NC(=O)c3ccc(-c4nccs4)cc3)cccc2C(=O)N([C@@H](C)CO)C[C@@H]1C	63.2	-2.4	16.3	0.2	.	.	.	.
C[C@@H]1CN([C@H](C)CO)C(=O)Cc2cc(NC(=O)CCCCCC(=O)Nc3ccccc3N)ccc2O[C@H]1CN(C)Cc1ccc2c(c1)OCO2	34.5	0.3	-40.0	-0.1	.	.	.	.
CCCC#Cc1ccc2c(c1)O[C@H](CN(C)C(=O)Nc1ccc(OC)cc1)[C@H](C)CN([C@@H](C)CO)S2(=O)=O	86.4	.	-51.1	1.4	.	.	.	.
C[C@H]1CN([C@@H](C)CO)C(=O)c2cc(C#Cc3ccccn3)cnc2O[C@@H]1CN(C)Cc1cccnc1	71.3	-0.5	-10.3	-0.1	.	.	.	.
C[C@H](CO)N1C[C@H](C)[C@H](CN(C)C(=O)Nc2ccccc2)Oc2ncc(/C=C/c3ccccc3)cc2C1=O	97.4*	2.7	-69.1	.	97.8*	64.9	36.5*	90.5*
CN1C(=O)c2cc(NC(=O)c3cccc(F)c3)ccc2OC[C@@H]2O[C@@H](CC(=O)NCc3ccccc3Cl)CC[C@H]21	33.2	.	-11.6	-1.2	.	.	.	.
CN1c2ccc(-c3cccc(C#N)c3)cc2[C@H]2[C@H](CCN2S(=O)(=O)c2ccccc2)[C@H]1CO	100.5*	.	4.9	-3.3	108.4*	81.8	19.5	26.1*
O=C(C[C@@H]1CC[C@@H](NC(=O)Nc2ccc3c(c2)OCO3)[C@@H](CO)O1)NCCCN1CCOCC1	-37.7	0.1	15.1	0.1	.	.	.	.
CC(C)CC#Cc1ccc2c(c1)O[C@@H](CN(C)Cc1ccncc1)[C@@H](C)CN([C@@H](C)CO)S2(=O)=O	122.0*	2.1	-67.9	6.1	108.6*	93.5	7.5	108.5*
C[C@@H]1CN([C@H](C)CO)S(=O)(=O)c2ccc(/C=C/c3ccccc3)cc2O[C@@H]1CN(C)C(=O)Nc1cccc(F)c1	124.1*	-3.0	-66.0	-2.0	101.4*	108.3*	22.2	29.6
C[C@H]1CN([C@@H](C)CO)S(=O)(=O)c2ccc(C#Cc3ccccc3F)cc2O[C@@H]1CN(C)C(=O)Cc1cccnc1	81.0	0.1	-58.9	-2.7	.	.	.	.
COc1cccc(S(=O)(=O)N(C)C[C@@H]2Oc3ncc(C#CC(C)C)cc3C(=O)N([C@H](C)CO)C[C@@H]2C)c1	96.3*	-4.0	-18.9	-1.2	83.7	18.7	15.3	52.1*
SMILES	T cruzi growth-1	IDH1 R132H inh	Pf Dd2 growth	KDM4C inh	T cruzi growth-2	T cruzi growth-3	3T3 cytotox	3T3 cytotox 2
Cc1cc(C)cc(OCC(=O)Nc2ccccc2N2CCN(C)CC2)c1	.	-0.1	.	.	.	.	.	.
C[C@@H]1CN([C@@H](C)CO)C(=O)c2cc(N(C)C)ccc2O[C@@H](C)CCCCO[C@H]1CN(C)Cc1ccc2c(c1)OCO2	105.4*!	.	-7.5	2.1	22.2	4.6	8.8	6.1
C[C@H](CO)N1C[C@H](C)[C@H](CN(C)Cc2ccc3c(c2)OCO3)Oc2ncc(/C=C/c3ccccc3)cc2C1=O	111.4*	1.4	-66.4	-0.6	97.8*	63.9	27.7	103.3*
C[C@@H]1CN([C@H](C)CO)S(=O)(=O)c2ccc(Br)cc2O[C@H]1CN(C)C	26.0	-1.1	-6.9	8.2	.	.	.	.
COc1cccc(C#Cc2ccc([C@@H]3[C@@H](CO)N4C(=O)CN(C(=O)Cc5cccnc5)C[C@@H]34)cc2)c1	.	.	-73.8	-0.7	.	.	.	.
Cn1cnc(S(=O)(=O)N[C@@H]2CC[C@H](CC(=O)Nc3ccccc3)O[C@H]2CO)c1	.	0.5	.	-0.1	.	.	.	.
C[C@H]1CCCCO[C@H](CN(C)C(=O)c2ccncc2)[C@@H](C)CN([C@@H](C)CO)C(=O)c2cc(NC(=O)c3ccncc3)ccc2O1	19.2	.	18.4	1.2	.	.	.	.
O=C(c1cccc(F)c1)N1CCCCN2[C@H](C1)[C@@H](c1ccc(C#CC3(O)CCCC3)cc1)[C@@H]2CO	7.1	.	5.6	-0.7	.	.	.	.
Cc1ccc(S(=O)(=O)N2[C@@H]3CNC[C@H]2C3c2ccc(-c3ccc(C#N)cc3)cc2)cc1 (some centres not stated)	.	.	-2.0	0.8	.	.	.	.
COc1cc(CN2CC3(CN(S(=O)(=O)c4cccs4)C3)c3c(n(C)c4cc(OC)ccc34)[C@@H]2CO)cc(OC)c1	.	.	-61.0	-2.2	.	.	.	.

Screening results from PubChem.
